Experiment [1] addresses T1, ATP-dependent 6-phosphofructokinase (Trypanosoma brucei) (UniProt O15648).
T1 sequence (whole entry): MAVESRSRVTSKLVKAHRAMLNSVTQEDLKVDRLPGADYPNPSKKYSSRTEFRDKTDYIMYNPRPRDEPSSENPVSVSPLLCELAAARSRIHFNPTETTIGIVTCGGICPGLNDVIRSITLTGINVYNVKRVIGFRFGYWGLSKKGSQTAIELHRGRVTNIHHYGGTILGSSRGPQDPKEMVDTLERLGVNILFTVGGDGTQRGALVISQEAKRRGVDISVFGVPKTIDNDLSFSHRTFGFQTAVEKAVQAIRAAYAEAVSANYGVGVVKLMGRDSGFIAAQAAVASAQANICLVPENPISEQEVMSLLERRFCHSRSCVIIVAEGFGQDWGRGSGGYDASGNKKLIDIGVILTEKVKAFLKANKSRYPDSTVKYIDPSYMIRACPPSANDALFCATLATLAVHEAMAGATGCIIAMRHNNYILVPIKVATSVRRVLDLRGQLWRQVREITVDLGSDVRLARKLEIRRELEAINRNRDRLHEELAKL
Kind of experiment: Inhibition of Trypanosoma brucei phosphofructokinase assessed as enzyme residual activity at 1 mM.

The target of another experiment is T2, Pyruvate kinase (Leishmania mexicana, UniProt Q27686).
T2 sequence (Q27686 whole entry): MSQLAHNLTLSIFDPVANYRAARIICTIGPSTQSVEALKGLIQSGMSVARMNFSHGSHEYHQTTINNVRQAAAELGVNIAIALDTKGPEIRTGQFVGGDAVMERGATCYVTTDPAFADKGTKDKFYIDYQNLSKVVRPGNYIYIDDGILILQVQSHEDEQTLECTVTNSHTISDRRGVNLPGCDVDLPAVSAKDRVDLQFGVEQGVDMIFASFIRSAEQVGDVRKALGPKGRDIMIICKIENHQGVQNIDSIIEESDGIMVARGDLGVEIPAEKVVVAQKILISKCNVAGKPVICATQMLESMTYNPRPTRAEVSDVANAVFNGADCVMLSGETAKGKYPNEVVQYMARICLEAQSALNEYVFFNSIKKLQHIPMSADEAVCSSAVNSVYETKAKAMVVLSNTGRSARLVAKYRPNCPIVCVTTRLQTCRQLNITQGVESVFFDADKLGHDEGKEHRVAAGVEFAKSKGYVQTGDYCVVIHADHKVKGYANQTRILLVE
Kind of experiment: Inhibition of Leishmania mexicana pyruvate kinase.

For experiment [2], the target named is T3, Pyruvate kinase (Leishmania mexicana) (UniProt Q27686).
T3 sequence (whole entry): T2 sequence (Q27686 whole entry)
Briefly: Inhibition of Leishmania mexicana pyruvate kinase assessed as enzyme residual activity at 5 mM.

The target in experiment [3] is T1, ATP-dependent 6-phosphofructokinase (Trypanosoma brucei). Briefly: Inhibition of Trypanosoma brucei phosphofructokinase assessed as enzyme residual activity at 5 mM.
Experiment [4] concerns the target T4, ATP-dependent 6-phosphofructokinase (Trypanosoma brucei, UniProt O15648).
T4 sequence (O15648 whole entry): T1 sequence (whole entry)
Briefly: Inhibition of Trypanosoma brucei phosphofructokinase.

The test system of another experiment is Trypanosoma brucei. Briefly: Antiparasitic activity against Trypanosoma brucei strain 427. It counts as functional. To be noted: read-out: ED50 (the source's name). Summed up: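 Cultured bloodstream-form Trypanosoma brucei brucei strain 427 exposed to compounds in vitro; ED50 reported.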

From ChEMBL document CHEMBL1157197, “Design, synthesis and trypanocidal activity of lead compounds based on inhibitors of parasite glycolysis” (Bioorg Med Chem, 2008) come the findings set out here.

As a reminder, the IC50 is the midpoint of a concentration-inhibition curve.

For `O=C(Nc1ccc([N+](=O)[O-])cc1)[C@H]1O[C@H](CNCc2ccc(Cl)c(Cl)c2)[C@@H](O)[C@@H]1O`, the Activity in experiment [1] is 0.8%.

On Pyruvate kinase, `O=C(Nc1cccc([N+](=O)[O-])c1)[C@H]1O[C@H](CNC2CCCCCC2)[C@@H](O)[C@@H]1O` returned an IC50 of 53 µM. For the same compound, the Activity in experiment [2] was determined as 7.6%.

On Pyruvate kinase, `COc1ccc([C@H](C)NC[C@H]2O[C@H](CO)[C@@H](O)[C@@H]2O)cc1` displayed an IC50 of 3500 µM. Also, the Activity in experiment [2] came to 22%.

On to `O=C(Nc1cccc([N+](=O)[O-])c1)[C@H]1O[C@H](CNCc2ccc(Cl)c(Cl)c2)[C@@H](O)[C@@H]1O`, for which, in experiment [1], the Activity is 1.7%.

For `OC[C@H]1O[C@H](CNC2CCCC2)[C@@H](O)[C@@H]1O`, the Activity in experiment [3] is 87%; in experiment [2], 52%. In addition, at Pyruvate kinase, the IC50 stood at 4100 µM.

Consider `O=C(NC1CCCCCC1)[C@H]1O[C@H](CNCc2ccc(Cl)c(Cl)c2)[C@@H](O)[C@@H]1O`, for which the figures for the Activity in experiment [1] and in experiment [2] were 4.7% and 88.2%, respectively. In experiment [4], this compound registered an IC50 of 80 µM. Besides, the EC50 with Trypanosoma brucei was determined as 35 µM.

`OC[C@H]1O[C@H](CNC2CCC2)[C@@H](O)[C@@H]1O`: the values for the Activity in experiment [3] and in experiment [2] were 54% and 43%, respectively. The compound further registered an IC50 on Pyruvate kinase of 4300 µM.

Consider `COc1ccc([C@@H](C)NC[C@H]2O[C@H](CO)[C@@H](O)[C@@H]2O)cc1`, for which the IC50 at Pyruvate kinase was 900 µM. Further, the Activity in experiment [2] worked out at 25%.

In turn, `C[C@H](NC[C@H]1O[C@H](CO)[C@@H](O)[C@@H]1O)c1ccc2ccccc2c1` showed an IC50 against Pyruvate kinase of 1500 µM. In addition, in experiment [2], the Activity amounted to 30%.

For the compound `CCCC(C)NC[C@H]1O[C@H](CO)[C@@H](O)[C@@H]1O` (some centres not stated), the values for the Activity in experiment [3] and in experiment [2] were 70% and 26%, respectively. Moreover, the IC50 on Pyruvate kinase was found to be 2500 µM.

Turning to `CC(C)[C@H](C)NC[C@H]1O[C@H](CO)[C@@H](O)[C@@H]1O`, the figures for the Activity in experiment [3] and in experiment [2] were 49% and 26%, respectively. This compound also displayed an IC50 against Pyruvate kinase of 2300 µM.

For the compound `OC[C@H]1O[C@H](CNCc2ccc(Cl)c(Cl)c2)[C@@H](O)[C@@H]1O`, the Activity in experiment [3] was 5%; in experiment [2], 43%. Besides, half-maximal inhibition in experiment [4] (IC50) was put at 410 µM. The EC50 with Trypanosoma brucei stood at 130 µM.

As to `OC[C@H]1O[C@H](CN[C@H]2C[C@@H]3CC[C@@H]2C3)[C@@H](O)[C@@H]1O`, the Activity in experiment [3] stood at 40%; in experiment [2], 19%. For the same compound, on Pyruvate kinase, half-maximal inhibition (IC50) was put at 1500 µM.

As for `C=CCNC(=O)[C@H]1O[C@H](CNCc2ccc(Cl)c(Cl)c2)[C@@H](O)[C@@H]1O`, the Activity in experiment [1] amounted to 2%. This compound also had an IC50 in experiment [4] of 50 µM. Moreover, the EC50 in the experiment on Trypanosoma brucei was determined as 110 µM.

For the compound `CC(CCCC(C)(C)O)NC[C@H]1O[C@H](CO)[C@@H](O)[C@@H]1O` (some centres not stated), the Activity in experiment [3] amounted to 58%; in experiment [2], 125%.

As to `OC[C@H]1O[C@H](CNCc2cccc(F)c2)[C@@H](O)[C@@H]1O`, the Activity in experiment [3] came out at 57%; in experiment [2], 100%.

For `OC[C@H]1O[C@H](CNCc2ccccc2Cl)[C@@H](O)[C@@H]1O`, the Activity in experiment [3] is 65%; in experiment [2], 71%.

Take `O=C(Nc1ccccc1)[C@H]1O[C@H](CNCc2ccc(Cl)c(Cl)c2)[C@@H](O)[C@@H]1O`: in experiment [1], the Activity came to 5.5%.

Take `OC[C@H]1O[C@H](CNC2CCCCC2)[C@@H](O)[C@@H]1O`: the Activity in experiment [3] came to 69%; in experiment [2], 83%.

Compound `O=C(NC1CCCCCC1)[C@H]1O[C@H](CNC2CCCCCC2)[C@@H](O)[C@@H]1O` gave an IC50 at Pyruvate kinase of 26 µM. Besides, in experiment [2], the Activity stood at 1.9%.

For `COC[C@H](C)NC[C@H]1O[C@H](CO)[C@@H](O)[C@@H]1O`, the Activity came to 35% in experiment [3] and 82% in experiment [2].

Regarding `C[C@@H](NC[C@H]1O[C@H](CO)[C@@H](O)[C@@H]1O)c1ccc2ccccc2c1`, the figures for the Activity in experiment [3] and in experiment [2] were 33% and 34%, respectively. On Pyruvate kinase, the IC50 came out at 1500 µM.

With `OC[C@H](Cc1ccccc1)NC[C@H]1O[C@H](CO)[C@@H](O)[C@@H]1O`, the Activity was 83% in experiment [3] and 72% in experiment [2].

Regarding `O=C(NCc1ccccc1)[C@H]1O[C@H](CNCc2ccc(Cl)c(Cl)c2)[C@@H](O)[C@@H]1O`, in experiment [1], the Activity is 4%.

`OC[C@H]1O[C@H](CNC2CCCc3ccccc32)[C@@H](O)[C@@H]1O` (some centres not stated): the Activity in experiment [3] came to 62%; in experiment [2] it was 36%. The IC50 against Pyruvate kinase stood at 1200 µM. In addition, the EC50 in the experiment with Trypanosoma brucei amounted to 830 µM.

Regarding `OC[C@H]1O[C@H](CNC2CCCCCCC2)[C@@H](O)[C@@H]1O`, the figures for the Activity in experiment [3] and in experiment [2] were 64% and 57%, respectively.

In the case of `CCCCCCNC[C@H]1O[C@H](CO)[C@@H](O)[C@@H]1O`, the Activity in experiment [2] is 40%. In addition, the EC50 in the experiment on Trypanosoma brucei worked out at 400 µM.

Take `OC[C@H]1O[C@H](CNCc2ccc(F)cc2)[C@@H](O)[C@@H]1O`: the Activity was 59% in experiment [3] and 107% in experiment [2].

As to `OC[C@H]1O[C@H](CNCc2ccc(Cl)cc2)[C@@H](O)[C@@H]1O`, the results for the Activity in experiment [3] and in experiment [2] were 65% and 81%, respectively.

Regarding `CC(C)CCC(C)NC[C@H]1O[C@H](CO)[C@@H](O)[C@@H]1O` (some centres not stated), the Activity is 44% in experiment [3] and 115% in experiment [2].

As to `O=C(NCc1ccc(Cl)c(Cl)c1)[C@H]1O[C@H](CNCc2ccc(Cl)c(Cl)c2)[C@@H](O)[C@@H]1O`, in experiment [1], the Activity turned out to be 0.9%. For the same compound, inhibition in experiment [4] was half-maximal at 23 µM (IC50). The EC50 with Trypanosoma brucei amounted to 30 µM.

Turning to `CC(C)[C@@H](C)NC[C@H]1O[C@H](CO)[C@@H](O)[C@@H]1O`, the Activity in experiment [3] was 51%; in experiment [2], 86%.

Regarding `O=C(NCc1ccc(Cl)c(Cl)c1)[C@H]1O[C@H](CNC2CCCCCC2)[C@@H](O)[C@@H]1O`, the Activity in experiment [1] was determined as 0.4%. The compound further gave an IC50 in experiment [4] of 49 µM.

For the compound `OC[C@@H](Cc1ccccc1)NC[C@H]1O[C@H](CO)[C@@H](O)[C@@H]1O`, the Activity worked out at 77% in experiment [3] and 97% in experiment [2].

Regarding `CC(NC[C@H]1O[C@H](CO)[C@@H](O)[C@@H]1O)C(O)c1ccccc1` (some centres not stated), the Activity in experiment [3] amounted to 64%; in experiment [2], 80%.

Take `Cc1ccc(CNC[C@H]2O[C@H](CO)[C@@H](O)[C@@H]2O)c(C)c1`: the figures for the Activity in experiment [3] and in experiment [2] were 87% and 103%, respectively.

For the compound `Cc1ccccc1CNC[C@H]1O[C@H](CO)[C@@H](O)[C@@H]1O`, the Activity in experiment [3] came to 68%; in experiment [2], 100%.

For `Cc1cccc(CNC[C@H]2O[C@H](CO)[C@@H](O)[C@@H]2O)c1`, the Activity is 61% in experiment [3] and 89% in experiment [2].

On to `OC[C@H]1O[C@H](CNC2CCCCCC2)[C@@H](O)[C@@H]1O`, for which the Activity in experiment [3] is 63%; in experiment [2] it was 19%. For the same compound, half-maximal inhibition on Pyruvate kinase (IC50) required 71 µM. In addition, the EC50 with Trypanosoma brucei was 1880 µM.

`Cc1ccc(CNC[C@H]2O[C@H](CO)[C@@H](O)[C@@H]2O)cc1C`: the Activity in experiment [3] came to 59%; in experiment [2], 85%.
